Source: PubChem BioAssay (several laboratories)
Sampled rows, rich in hits. Any-hit rate of the full collection: about 2.6%.
TNAP inh no acc – inhibitors of human TNAP without phosphate acceptor; P05186; purified TNAP, CDP-star luminescence, 30 min; inhibition, % at 20 µM; actives 0.26% (n = 200,000); AID 1012;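 active = tissue-nonspecific alkaline phosphatase inhibition above about 50% at 20 µM in the single-dose screen, limit read from the data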
Target sequence (P05186 whole entry, looked up): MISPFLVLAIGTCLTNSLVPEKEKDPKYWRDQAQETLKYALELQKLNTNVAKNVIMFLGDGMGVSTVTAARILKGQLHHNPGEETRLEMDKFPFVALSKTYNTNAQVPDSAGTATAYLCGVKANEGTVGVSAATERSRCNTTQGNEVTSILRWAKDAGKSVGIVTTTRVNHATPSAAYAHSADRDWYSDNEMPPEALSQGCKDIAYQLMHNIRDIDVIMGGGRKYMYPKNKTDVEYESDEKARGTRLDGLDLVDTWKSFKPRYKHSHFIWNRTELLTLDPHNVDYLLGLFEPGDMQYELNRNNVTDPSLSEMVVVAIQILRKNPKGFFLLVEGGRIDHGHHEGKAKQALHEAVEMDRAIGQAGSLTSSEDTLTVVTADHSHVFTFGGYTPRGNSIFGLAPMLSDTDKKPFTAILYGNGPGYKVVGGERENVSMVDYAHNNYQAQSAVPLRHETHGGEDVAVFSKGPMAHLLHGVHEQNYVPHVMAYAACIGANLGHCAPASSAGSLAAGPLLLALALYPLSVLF
TNAP act hiacc – increases human TNAP activity under high phosphate acceptor concentration; P05186; purified TNAP, CDP-star luminescence, 1 M DEA, 30 min; hits give high values; 0 = EDTA background, 1 = DMSO-only activity; activation factor at 20 µM; 200,000 tested, under 10 active; AID 1136;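 active = activation factor at least 2 at 20 µM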
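Control set: EDTA negative control, DMSO positive control / Assay system: human TNAP / Quantity: TNAP 1/800 final / Evaluation: TNAP activation factor scaled between EDTA and DMSO control wells / Measured by: luminescent substrate turnover signal / Compound dosing: one dose, 20 µM / Times: 30 min enzyme reaction at room temperature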
WT yeast gro inh – growth inhibition of WT yeast, mitochondrial fusion screen; mitochondrial fusion phenotypic screen, WT strain; actives 2.1% (n = 190,000); inhibition, % at 10 µM; in the data active = inhibition above about 58%; tested in S. cerevisiae
Arbovirus anti – arbovirus infection inhibition; arbovirus infection cell-based antiviral screen; inhibition, % at 10 µM; actives 0.37% (n = 200,000); in the data active = inhibition above about 30%
TNAP inh hiacc – blocks human TNAP under high phosphate acceptor concentration; inhibition, % at 20 µM; P05186; actives 0.03% (n = 200,000); purified TNAP, CDP-star luminescence, 1 M DEA;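 active = over 50% inhibition of tissue-nonspecific alkaline phosphatase at 20 µM in the single-dose screen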
Large screens that a line does not name were inactive; ! = not confirmed by another sample.

Cc1ccccc1N1CCN(C2=NC(=O)/C(=C\c3cccs3)S2)CC1	WT yeast gro inh 64
Cc1cccc(-c2oc(C)c(C)[n+]2[O-])c1	none
O=C1c2ccccc2C(=O)N1c1n[nH]c(CCc2ccccc2)n1	TNAP inh no acc 57
C/C(=N\Nc1cccc(Cl)c1)c1ccc(-n2ccnc2)cc1	WT yeast gro inh 66
CCCCCC1CC(CC(=O)NC(=S)Nc2ccccc2Cl)C(=O)O1 (stereo not given)	WT yeast gro inh 61
CCC(=O)Nc1cccc(C(=O)/C=C/c2cc(Br)ccc2OC)c1	WT yeast gro inh 89
CCCCCn1c(CN2CCN(c3cccc(Cl)c3)CC2)nc2c1c(=O)n(C)c(=O)n2C	none (no result: WT yeast gro inh, Arbovirus anti)
CCOc1ccc(-n2c(SCC(=O)Nc3cc(C)on3)nnc2-c2c[nH]c3ccccc23)cc1	WT yeast gro inh 63
CC(C)NC(=S)N/N=C/c1ccc(C(C)(C)C)cc1	WT yeast gro inh 61
COc1ccc(CCNC(=S)Nc2ccc(C)cc2C)cc1	WT yeast gro inh 69.0
COc1ccc(S(=O)(=O)N2CCC[C@H]2C(=O)NC2=NCCS2)cc1	WT yeast gro inh 66
CC(C)(C)C(=O)CSc1nnc(Nc2ccccc2)s1	none
CC(C)N(C(=S)NC1CCCCC1)c1ccccc1	WT yeast gro inh 59
O=[N+]([O-])c1cc(/C=N/Nc2nc3ccccc3[nH]2)c(O)cc1O	none
Cc1cc(C)c2sc(N(CCN(C)C)C(=O)c3cc(Cl)sc3Cl)nc2c1	none
Cc1ccccc1-c1noc(C23CC4CC(CC(C4)C2)C3)n1	WT yeast gro inh 81
On1c2c(c3c4nonc4ccc31)CCCC2	WT yeast gro inh 73.9
N#C/C(=C\c1ccncc1)c1nc2ccccc2c(=O)[nH]1	TNAP inh no acc 54
O=C(Nc1cc(C(F)(F)F)ccc1-n1cncn1)c1ccc(-c2ccccc2)cc1	none
COc1ccccc1C1CN(c2ccc(F)cc2F)N=C1c1cccs1 (stereo not given)	WT yeast gro inh 79
O=C(COC(=O)c1ccccc1F)Nc1cccnc1Cl	none
Cc1cc(C(=O)CSc2nnc(-c3ccc(Cl)cc3)n2CC2CCCO2)c(C)n1C (stereo not given)	WT yeast gro inh 67.5
Cc1ccc(COc2ccsc2-c2n[nH]c(=S)n2C)cc1	none
OC(CNCc1ccccc1Cl)C(F)(F)F (stereo not given)	none
O=C(NNc1ccc([N+](=O)[O-])cc1)C12CC3CC(CC(C3)C1)C2	none
Cc1ccc(NC(=S)NCCc2ccccc2)nc1	none
CCOP(=O)(OCC)c1nc(/C=C/c2ccccc2)oc1NCc1ccccc1	WT yeast gro inh 83
CCCCCCCCCOC(=O)C[n+]1csc(CCO)c1C	TNAP inh no acc 61
O=C1Nc2ccccc2/C1=N\N=C\C1=C(N2CCOCC2)C(=C\c2ccccc2)/CC1	WT yeast gro inh 61
O=[N+]([O-])c1ccc(Oc2cccc3cccnc23)c([N+](=O)[O-])c1	WT yeast gro inh 63
C[C@H](O)CC1=C[C@H](O)[C@@H](C)OC1=O	none
Cc1ncoc1C(=O)Nc1cccc(Cl)c1C	none
COC(=O)c1ccccc1NC(=O)c1cc(-c2ccc(O)cc2)on1	Arbovirus anti 48
O=C(Nc1nnc(SCC(=O)N2CCCCC2)s1)C1CCCCC1	none
N=C(N)SCc1nc2ccccc2c(=O)n1-c1ccccc1	Arbovirus anti 30!
O=C(O)c1ccc(N2C(=O)Nc3ccccc3N2O)cc1	none
O=C(Nc1cccc(C(F)(F)F)c1)n1cc(-c2ccccn2)c(N2CCOCC2)n1	WT yeast gro inh 77
CCCCOc1ccc(-c2cn3ccccc3n2)cc1[N+](=O)[O-]	none
Cc1ccc(OCC(=O)Nc2ccccc2N2CCCC2)c(C)c1	WT yeast gro inh 66
COc1cc2c(cc1NC(=O)CC1SC(N3CCCC3)=NC1=O)oc1ccccc12 (stereo not given)	Arbovirus anti 33
S=C(NCCc1ccccc1)Nc1ccc(Nc2ccccc2)cc1	WT yeast gro inh 82
O=S(Cc1cc(Sc2ccccc2)nc(-c2ccccc2)n1)c1ccccc1 (stereo not given)	WT yeast gro inh 59
Cc1cc(NC(=S)Nc2ccc(C)c(Cl)c2)n[nH]1	WT yeast gro inh 75
O=C(Nc1ccccc1)c1ccc(-c2ccc(Br)cc2)o1	WT yeast gro inh 74
Fc1ccc(Sc2ccccc2CNC2=NCCN2)cc1	WT yeast gro inh 79
S=c1[nH]nc(C2CCCCC2)n1Cc1ccccc1	none
Cc1oc(-c2ccccc2)[n+]([O-])c1C	WT yeast gro inh 69
Cc1cccc(N=C2NC(=O)/C(=C3/C(=O)N(C)c4ccccc43)S2)c1C	Arbovirus anti 43
Cc1oc(-c2ccccc2F)nc1CSCC(=O)NCc1ccc2c(c1)OCO2	none
CC(C)OC(=O)C(C(=O)C(F)(F)F)c1cc(NS(=O)(=O)c2ccc3ccccc3c2)c2ccccc2c1O (stereo not given)	WT yeast gro inh 62
O=C(O)c1ccc(N=NNc2cccc([N+](=O)[O-])c2)cc1	none
Cc1ccc(NC(=O)Cc2ccc(F)cc2)cc1	none
CCOC(=O)C(C)c1nc2ccccc2[nH]c1=O (stereo not given)	WT yeast gro inh 73
Cn1c(=O)c(Nc2ccc(O)cc2)c2c3c(cccc31)C(=O)c1ccccc1-2	none
Cc1ccc(S(=O)(=O)N2CCCC2C(=O)O)cc1 (stereo not given)	none
Cn1cc(C(=O)N/N=C/C2=C(N3CCOCC3)C(=C\c3ccccc3)/CC2)ccc1=O	none
CSc1ccccc1NC(=O)CN(C1CCCCC1)S(C)(=O)=O	none
Cc1ccc2nc(N(CCCN(C)C)C(=O)COc3ccc(Cl)cc3)sc2c1	WT yeast gro inh 91
COc1ccc(C(=O)C2CCCN(Cc3ccc(Sc4nncn4C)o3)C2)cc1F (stereo not given)	none
Cc1cc(C)cc(NC(=O)N2CCN(C/C=C/c3ccccc3)CC2)c1	none
COc1ccc(OC)c(S(=O)(=O)Nc2ccc(O)c3ccccc23)c1	WT yeast gro inh 62
Cc1ccc2nsnc2c1S(=O)(=O)N1CCOCC1	none
CCOC(=O)C1CCCN(C(=O)c2cnn3c(C(F)F)cc(-c4ccc(C)cc4)nc23)C1 (stereo not given)	none
COc1ccccc1N1CCN(/N=C/c2ccc(O)c(O)c2)CC1	TNAP inh no acc 54
O=C(c1ccccc1)c1cnc2ccc(Cl)cc2c1N1CCOCC1	none
CN(C)C(=S)Nn1c(-c2ccccc2)nc2ccccc2c1=O	none
O=C(NCCCCNC(=O)c1c(F)c(F)c(F)c(F)c1F)c1c(F)c(F)c(F)c(F)c1F	none
Cc1cc(C)cc(NC(=S)Nc2cccc3cnccc23)c1	WT yeast gro inh 65
Oc1ccc(/C=N/n2cc(-c3ccccc3)[nH]c2=S)cc1	none
O=S(=O)(Nc1ccc2c(c1)oc1ccccc12)N1CCCC1	none
CC(C)c1ccc(NC(=O)c2cc(S(=O)(=O)NCC3COc4ccccc4O3)ccc2F)cc1 (stereo not given)	WT yeast gro inh 62
CC(C)=C1C2CCC1C(C(=O)Nc1sc(C)c(-c3ccc(C(C)C)cc3)c1C(N)=O)C2C(=O)O (stereo not given)	WT yeast gro inh 62
